Screening data as filed in PubChem.
ARNT-TACC3 inh – disruptors of ARNT/TACC3 protein interaction, primary screen, biochemical, AlphaScreen, single concentration; Transforming acidic coiled-coil-containing protein 3 (Homo sapiens), Q9Y6A5; AlphaScreen His-ARNT PAS-B/GST-TACC3 binding, luminescence; TACC3 fragment carries E629A point mutation; inhibition, % at 9.99 µM; 0.66% of 390,000 active; AID 623870, 2012;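 active = mean inhibition of replicates at least 50% and at least half of replicates each reaching 50%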;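 note: 0% = complete ARNT plus TACC3 wells and 100% = ARNT alone without TACC3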
CAL PDZ FP-1 – CAL PDZ peptide-binding inhibitors, primary screen, biochemical, fluorescence polarization, Cer-tagged CAL PDZ, HTS; Golgi-associated PDZ and coiled-coil motif-containing protein (Homo sapiens), Q9HD26; 0.02% of 330,000 active; inhibition, % at 20 µM; purified CAL PDZ, TMR-peptide fluorescence polarization, 1 h;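 active = highest replicate inhibition of at least 40%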;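 note: plate controls were DMSO neutral control wells for no effect and unlabeled competitor peptide control wells for full effect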
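material = purified tagged CAL PDZ domain construct (CerCALP) | compound dosing = 20 µM, one dose | times = 1 h at RT | measured by = fluorescence polarization from S- and P-plane intensities, G-factor corrected | read-out = inhibition from polarization loss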
CAL PDZ FP-2 – untagged CAL PDZ binding inhibitors, primary screen, biochemical, fluorescence polarization, HTS. purified CAL PDZ, TMR-peptide fluorescence polarization, 1 h. 0.92% of 300,000 active. inhibition, % at 24.9 µM;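 active = mean inhibition of at least 30% with at least half of replicates also reaching 30%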;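 note: 0% = DMSO neutral control and 100% = excess unlabeled competitor peptide PRC23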
CaV13 ICDI inh – Disruptors of the CACNA1D IQ motif to Ca2+-dependent inactivation inhibitor domain association, primary screening, Förster resonance energy transfer in intact living …; 0.098% of 340,000 active; inhibition, % at 12.3 µM; HEK cells, CFP/YFP FRET ICDI-IQ, plate reader, 10 min; percent FRET-ratio fall versus neutral wells;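 active = mean replicate inhibition of at least 30% and at least 1% of replicates passing that level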;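 note: 0% = median of the neutral control wells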
The depositor's hits bear a star; ! = a repeat was not active. In the library only some 1.2% were active in any assay of this set; here they are far more common.

Clc1ccc(CN2CCSCC2)cc1Cl was read as ARNT-TACC3 inh -8.5, CAL PDZ FP-1 -1.6, CAL PDZ FP-2 -4.5 and CaV13 ICDI inh -2.3.
For COc1ccc(CCC(=O)NNC(=O)c2ccccn2)cc1OC the results were CAL PDZ FP-1 -3.3, CAL PDZ FP-2 97.5* and CaV13 ICDI inh -6.3.
Screening Cc1cc(C(=O)CN(Cc2ccc(F)cc2)S(=O)(=O)c2ccc3c(c2)OCCO3)c(C)n1C returned ARNT-TACC3 inh 5.7, CAL PDZ FP-1 -0.8, CAL PDZ FP-2 -2.2 and CaV13 ICDI inh -4.6.
`C[C@@H]1CN([C@H](C)CO)C(=O)c2cccc(NS(=O)(=O)c3ccccc3)c2O[C@@H]1CN(C)S(=O)(=O)c1ccc(F)cc1` gave ARNT-TACC3 inh 3.8.
Screening N#Cc1cccc(-c2ccc3c(c2)[C@@H]2[C@@H](CCN2C(=O)C2CCCCC2)[C@H](CO)N3)c1 returned ARNT-TACC3 inh -1.7.
Cc1ccc(NC(=O)/C(=C\c2ccc([N+](=O)[O-])cc2)NC(=O)c2ccccc2)cc1 was read as ARNT-TACC3 inh -6.5, CAL PDZ FP-2 -1.9 and CaV13 ICDI inh -6.0.
Screening COc1ccc(CN(C)C[C@H]2OCCCC[C@@H](C)Oc3ccc(NC(=O)c4ccccc4)cc3C(=O)N([C@@H](C)CO)C[C@@H]2C)cc1 returned ARNT-TACC3 inh 3.2.
`COc1cccc(C2C=C(c3cccs3)Nc3ncnn32)c1OC` (stereo not drawn) gave ARNT-TACC3 inh 28.2*, CAL PDZ FP-1 -1.7 and CAL PDZ FP-2 -0.9.
Screening Cc1noc(C)c1NC(=O)Nc1cccc2c1O[C@@H](CN(C)CC1CC1)[C@H](C)CN([C@H](C)CO)C2=O returned ARNT-TACC3 inh -2.8.
CC(C)c1nnc(NC(=O)c2cnccn2)s1 was read as ARNT-TACC3 inh 49.6*, CAL PDZ FP-1 0.3 and CaV13 ICDI inh -4.4.
`COc1ccc(S(=O)(=O)N2CCOCC2)cc1C(=O)NCC(c1ccccc1)c1ccccc1` gave ARNT-TACC3 inh -2.0, CAL PDZ FP-1 -0.7, CAL PDZ FP-2 42.0* and CaV13 ICDI inh -1.7.
CC(C)(C)NC(=O)/C(=C\c1ccccc1F)NC(=O)c1ccc([N+](=O)[O-])cc1 was read as ARNT-TACC3 inh -3.9, CAL PDZ FP-1 -1.4, CAL PDZ FP-2 70.1* and CaV13 ICDI inh 1.4.
`CCOc1ccc(S(=O)(=O)N2Cc3ccccc3CC2C(=O)O)cc1` (stereo not drawn) gave ARNT-TACC3 inh 13.8, CAL PDZ FP-1 0.8, CAL PDZ FP-2 51.0* and CaV13 ICDI inh -5.9.
Screening O=C(c1ccccc1)c1ccccc1NC(=O)C1CCCN1Cc1ccccc1 (stereo not drawn) returned ARNT-TACC3 inh 3.5, CAL PDZ FP-1 -0.7, CAL PDZ FP-2 46.4* and CaV13 ICDI inh -2.5.
`O=C(Nc1ccc(F)cc1)Nc1ccc(S(=O)(=O)N2CCCC2)cc1` gave CAL PDZ FP-1 -1.3, CAL PDZ FP-2 -4.0 and CaV13 ICDI inh -6.1.
O=C(Nc1ccc(Cl)c(S(=O)(=O)N2CCCC2)c1)c1nn(CCO)c(=O)c2ccccc12 was read as ARNT-TACC3 inh 7.8, CAL PDZ FP-1 -3.5, CAL PDZ FP-2 38.6* and CaV13 ICDI inh -6.5.
`COc1cc2c(C#N)c(N3CCCC3)nc(N)c2c(N)n1` gave ARNT-TACC3 inh 33.7*!, CAL PDZ FP-1 1.6, CAL PDZ FP-2 1.1 and CaV13 ICDI inh -6.8.
For CCc1nnc(NC(=O)C(NC(=O)c2ccccc2Cl)C(C)C)s1 (stereo not drawn) the results were ARNT-TACC3 inh -1.8, CAL PDZ FP-1 -1.4, CAL PDZ FP-2 -5.2 and CaV13 ICDI inh -3.0.
For Cc1ccc(O)c(NC(=S)NC(=O)C(C)C)c1 the results were ARNT-TACC3 inh -3.5, CAL PDZ FP-1 -1.1, CAL PDZ FP-2 33.8* and CaV13 ICDI inh -4.7.
Screening O=C(Nc1ccccc1)OC1CCC2CC1CCC2OC(=O)Nc1ccccc1 (stereo not drawn) returned ARNT-TACC3 inh -5.6, CAL PDZ FP-1 -0.8, CAL PDZ FP-2 31.6* and CaV13 ICDI inh -17.8.
For CC(=O)Oc1ccc2cc(-c3nc4ccccc4n3C)c(=O)oc2c1 the results were ARNT-TACC3 inh -6.3, CAL PDZ FP-1 -1.3, CAL PDZ FP-2 1.9 and CaV13 ICDI inh 33.0*.
For O=C(NC(Cc1ccccc1)C(=O)O)/C(=C/c1ccccc1)NC(=O)c1ccco1 (stereo not drawn) the results were CAL PDZ FP-1 -0.4, CAL PDZ FP-2 63.1* and CaV13 ICDI inh -2.6.
For CCCC(=O)Oc1ccc2c(C)cc(=O)oc2c1 the results were ARNT-TACC3 inh -0.1, CAL PDZ FP-1 -0.7, CAL PDZ FP-2 -0.3 and CaV13 ICDI inh -5.4.
Screening Cc1oc(S(=O)(=O)N2CCCCC2)cc1NC(=O)Nc1ccc(F)cc1 returned ARNT-TACC3 inh 4.1, CAL PDZ FP-1 -0.6, CAL PDZ FP-2 45.4* and CaV13 ICDI inh -1.2.
O=C(O)C[C@@H]1C[C@@H]2c3cc(NC(=O)c4ccc5c(c4)OCO5)ccc3O[C@@H]2[C@H](CO)O1 was read as ARNT-TACC3 inh 2.7.
Screening CCCNC(=O)Nc1ccc2c(c1)C(=O)N(C)C[C@@H](OC)[C@H](C)CN(C(=O)C1CCC1)[C@H](C)CO2 returned ARNT-TACC3 inh -10.6.
For C[C@@H]1CCCCO[C@H](CN(C)Cc2ccncc2)[C@H](C)CN([C@H](C)CO)C(=O)c2cc(NS(=O)(=O)c3ccccc3)ccc2O1 the results were ARNT-TACC3 inh -25.8.
Screening COc1ccc(-c2nn(-c3ccccc3)cc2C(=O)NC(=S)NNC(=O)c2ccncc2)cc1 returned ARNT-TACC3 inh 46.1*, CAL PDZ FP-1 -5.3 and CaV13 ICDI inh -5.7.
`O=[N+]([O-])c1ccc(Sc2cccc[n+]2[O-])c2nonc12` gave ARNT-TACC3 inh 61.5*, CAL PDZ FP-1 -0.7, CAL PDZ FP-2 -1.1 and CaV13 ICDI inh -4.8.
`Cn1c(N)c(C(=O)COC(=O)CC2CC3CCC2C3)c(=O)n(C)c1=O` (stereo not drawn) gave ARNT-TACC3 inh -0.7, CAL PDZ FP-1 9.9, CAL PDZ FP-2 87.5* and CaV13 ICDI inh -2.4.
`O=S(=O)(Cc1cc(NCc2ccccc2)nc(-c2ccncc2)n1)c1ccccc1` gave ARNT-TACC3 inh -3.3, CAL PDZ FP-1 -2.4, CAL PDZ FP-2 0.2 and CaV13 ICDI inh -3.1.
O=C(c1cccc(C(=O)N2CCN(Cc3ccccc3)CC2)c1)N1CCN(Cc2ccccc2)CC1 was read as ARNT-TACC3 inh -1.7, CAL PDZ FP-1 -1.0, CAL PDZ FP-2 -2.0 and CaV13 ICDI inh -5.4.
`CCCOC(=O)C1=C(C)NC2=C(C(=O)CCC2)C1c1ccc(N(C)C)cc1` (stereo not drawn) gave ARNT-TACC3 inh 0.7, CAL PDZ FP-1 1.0, CAL PDZ FP-2 15.6 and CaV13 ICDI inh -2.8.
